# Assay outcomes as filed in PubChem BioAssay.
# Platelet DG rel – inhibitors of platelet dense granule secretion, primary screen, cell-based, MLPCN, human platelets; human platelet-rich plasma, SFLLRN dense granule ATP release, luminescence; inhibition, %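 (compounds screened at 7.5 µM in platelet-rich plasma)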; 300,000 tested, 0.22% active; AID 1663, 2009;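 active means mean replicate score, as percent of positive control, at or above 50; inconclusive means mean below 50 but at least one replicate at or above 50; inactive means mean and every replicate below 50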
# Rce1 inhib – yeast Rce1p protease inhibitors, primary screen, biochemical, fluorescence, cell-free homogeneous; CAAX prenyl protease 2 (Saccharomyces cerevisiae (strain ATCC 204508 / S288c)), Q03530; yeast membranes, quenched prenylated peptide cleavage fluorescence; calls only; 290,000 tested, 0.27% active;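 active means fall in fluorescence gain of 50% or more versus controls, with final raw signal at or below 3038400; inconclusive means same 50% fall but final raw signal above 3038400; inactive means fall in fluorescence gain under 50%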
# Target sequence (Q03530 whole entry, looked up): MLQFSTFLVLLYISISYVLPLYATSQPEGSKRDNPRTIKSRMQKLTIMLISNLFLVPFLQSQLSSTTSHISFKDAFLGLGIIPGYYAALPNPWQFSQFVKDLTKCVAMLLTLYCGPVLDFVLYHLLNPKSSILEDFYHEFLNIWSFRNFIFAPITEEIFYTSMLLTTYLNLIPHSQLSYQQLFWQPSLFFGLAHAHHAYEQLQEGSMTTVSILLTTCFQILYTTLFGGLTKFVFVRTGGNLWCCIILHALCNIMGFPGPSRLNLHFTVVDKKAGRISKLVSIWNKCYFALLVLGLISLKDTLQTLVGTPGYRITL
# TAAR1 antag – human TAAR1 antagonists, primary screen, Fluo-8 calcium fluorescence, CHO RD-HGA16 cells; antagonist; inhibition, % at 3 µM; 360,000 tested, 1.5% active; AID 624466, 2012;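 active means inhibition above a per-plate cutoff, the mean inhibition of test compounds on that plate plus 3 SD, cut at about 49% in these data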
# Target sequence (Q96RJ0 whole entry, looked up): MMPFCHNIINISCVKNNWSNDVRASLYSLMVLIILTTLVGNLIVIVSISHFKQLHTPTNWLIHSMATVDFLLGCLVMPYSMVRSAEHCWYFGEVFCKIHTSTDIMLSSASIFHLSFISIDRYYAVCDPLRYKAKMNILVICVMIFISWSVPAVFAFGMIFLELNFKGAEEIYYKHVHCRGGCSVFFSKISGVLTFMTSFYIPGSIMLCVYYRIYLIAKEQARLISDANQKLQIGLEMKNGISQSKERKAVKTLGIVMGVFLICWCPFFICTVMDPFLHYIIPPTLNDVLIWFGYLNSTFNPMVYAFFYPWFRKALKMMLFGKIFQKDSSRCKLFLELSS
#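 Assay system: RD-HGA16 CHO cells with stable hTAAR1 and Gα16 / Reagent: EC80 β-phenethylamine stimulus / Doses: 3 µM, single point / Timing: dye loading 75 min at 37 °C, then 30 min room temperature / Measured by: Fluo-8 intracellular calcium dye fluorescence, real-time kinetic reads / Controls: vehicle wells and EC80 agonist wells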
# TAAR1 agonist – human TAAR1 agonists, primary screen, Fluo-8 calcium fluorescence, CHO RD-HGA16 cells; activation, % at 3 µM; vehicle wells 0%, saturating PEA agonist 100%; 360,000 tested, 0.99% active; Trace amine-associated receptor 1 (Homo sapiens), Q96RJ0;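 active means activation above the mean activation of all test compounds in the run plus 3 SD, cut at about 38% in these data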
#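 Signal – calcium-sensitive Fluo-8 signal, excitation 470-495, emission 515-575 nm · System – RD-HGA16 (CHO) cells co-expressing Gα16 and hTAAR1 · Incubation – 17-24 h seeding, 75 min 37 °C dye, 30 min RT · Compound dosing – 3 µM single concentration · Repeats – no replicates (n 1)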
# VLA-4 inh – inhibition in human VLA-4 binding assay, primary screen, VLA-4 allosteric modulator project, MLPCN library, flow cytometry, VLA-4 expressing cells; inhibition, % (about 7 µM as worked out from the volumes in the protocol); AID 2557, 2010; Integrin alpha-4 (Homo sapiens), P13612; 330,000 tested, 0.2% active; ligand binding flow cytometry; in the data active means inhibition above about 50%
# TAAR1 ag confirm – human TAAR1 agonists, retest of hits, confirmation, Fluo-8 calcium fluorescence, CHO RD-HGA16 cells; shares compounds with TAAR1 agonist; scaled: DMSO 0%, maximal phenethylamine 100%; activation, % at 3 µM; 2,400 tested, 82% active;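 active means activation above a cutoff set at the run's mean compound activation plus 3 SD, cut at about 39% in these data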
# Ga16 ag counter – nonselective calcium mobilization agonists, CHO-Ga16 cells, counter-screen for hTAAR1 agonist project, cell-based, fluorescence, CHO-Ga16 parental line. activation, % at 3 µM. 2,400 tested, 50% active. AID 651787, 2012. Fluo-8 calcium fluorescence; normalized to maximal ATP response, DMSO zero. shares compounds with TAAR1 agonist;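 active means activation above the run cutoff, the mean activation over all tested wells plus 3 SD, cut at about 12% in these data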
# TAAR1 desensitize – TAAR1 desensitization by agonist hits, confirmation, counter-screen for TAAR1 agonist project, cell-based, fluorescence, tachyphylaxis; shares compounds with TAAR1 agonist; CHO RD-HGA16 hTAAR1, Fluo-8 calcium, beta-PEA response inhibition; inhibition, % at 3 µM; 2,400 tested, 46% active; AID 651951, 2012;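 active means inhibition above the run cutoff, the mean inhibition of all test compounds plus 3 SD, cut at about 49% in these data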;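 further: beta-PEA stimulus applied at its EC80; loss of beta-PEA calcium signal after compound pretreatment read as receptor desensitization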
# Ga16 nonsel ant – inhibition of ATP-evoked calcium response in CHO-Ga16 cells, counter-screen for TAAR1 agonist project, cell-based, fluorescence. shares compounds with TAAR1 agonist. inhibition, % at 3 µM. CHO-Ga16 ATP-induced calcium, Fluo-8 fluorescence. 2,400 tested, 39% active;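 active means inhibition above the plate's mean compound inhibition plus 3 SD, computed per plate, cut at about 22% in these data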
# Hits are given with their value; - = inactive; ? = inconclusive; . = no result shown. The list is not random: actives were taken first. Their share in the collection is about 2.6%.
SMILES,Platelet DG rel,Rce1 inhib,TAAR1 antag,TAAR1 agonist,VLA-4 inh,TAAR1 ag confirm,Ga16 ag counter,TAAR1 desensitize,Ga16 nonsel ant
NC(Cc1ccc(C(F)(F)F)cc1)c1csc(Nc2nncc3ccccc23)n1 (stereo not drawn),.,.,-,54.6,.,140.5,57.8,105.8,69.1
COc1ccc(C(C(=O)NC(C)(C)C)N(Cc2cccnc2)C(=O)CCC(=O)Nc2cc(C)on2)cc1 (stereo not drawn),-,-,-,-,-,.,.,.,.
O=S1(=O)N=C(N2CCc3ccccc3C2)c2ccccc21,-,-,-,63,-,61,-,-,-
Cc1ccc(N(CC(=O)NC(C)(C)C)C(=O)CNC(=O)c2cccs2)cc1C,-,-,-,-,-,.,.,.,.
CC1CCCC(NC(=O)CN2C(=O)NC(C)(c3cc(F)ccc3F)C2=O)C1C (stereo not drawn),.,.,-,-,-,.,.,.,.
CC(Cc1ccccc1)N/C=C1/CC(=O)NC1=O (stereo not drawn),-,-,54.3,83.3,-,91.0,-,-,-
COC(=O)C(NC(=O)c1ccccc1C)(Nc1ncc(S(=O)(=O)c2ccc([N+](=O)[O-])cc2)s1)C(F)(F)F (stereo not drawn),-,-,-,70,-,55,26,52,23
Brc1ccc(-c2csc(N3CCc4ccccc4C3)n2)cc1,-,-,-,50,-,-,-,-,-
CC(=O)c1ccc(OCc2cc(C(=O)N3CCN(C4CCCC4)C(=O)C3)no2)cc1,-,-,-,-,-,.,.,.,.
Cc1sc2ncn(CC(=O)NCC(=O)N3CCN(c4ccc(F)cc4)CC3)c(=O)c2c1C,-,-,-,-,-,.,.,.,.
O=C(CNC(=O)c1ccccc1F)N/N=C\C=C\c1ccccc1,-,-,-,42,-,67,-,56,-
O=C(N/N=C/c1ccc(O)cc1)c1ccc(COc2cc(Cl)ccc2Cl)o1,-,-,75.6,92.6,-,98.2,69.4,87.2,58.9
CN(/N=C/c1ccc(-c2ccc([N+](=O)[O-])cc2)o1)c1ccccc1,-,-,67.8,66.1,-,44.2,71.1,63.5,73.7
CCc1c(N)nc(N)nc1Nc1ccc(C)c(C)c1,.,.,-,-,.,.,.,.,.
Nc1nc(N)c(N=O)c(Nc2cccc(Cl)c2)n1,.,.,-,68,.,128,48,53,-
COc1ccc(C(=O)NC(C)c2csc(C)n2)cc1OC1CCN(C(C)=O)CC1 (stereo not drawn),-,-,-,-,-,.,.,.,.
O=C(c1ccc(S(=O)(=O)Nc2ccccc2)cc1)N1CCCC(C(F)(F)F)C1 (stereo not drawn),-,.,65,116,-,99,58,57,30
CCOC(=O)C(NC(=O)CC)(N1CCc2ccccc2C1)C(F)(F)F (stereo not drawn),-,-,96,93,-,111,-,98,-
COc1ccc(-c2noc(CCC(=O)NCCc3ccccc3)n2)cc1,-,-,-,51,-,62,-,-,-
COc1ccc(/C=C/CN2CCC(C(=O)NC(c3ccc(F)cc3)c3ccc4ccccc4n3)CC2)cc1 (stereo not drawn),.,.,-,47,.,40,23,-,26
Cn1nccc1C(=O)N1CCN(S(=O)(=O)c2ccc(Br)s2)CC1,-,-,-,-,-,.,.,.,.
CC(C)(C)c1ccc(OCC(O)CN2CCOCC2)cc1 (stereo not drawn),-,-,-,-,-,.,.,.,.
COc1ccc(-c2ccc(CN3C(C)C(=O)N(Cc4cn(CCC5OCCCO5)nn4)CCS3(=O)=O)cc2)cc1 (stereo not drawn),.,.,-,-,.,.,.,.,.
O=C(COc1ccc(F)cc1)NNC(=O)c1cc2ccccc2oc1=O,-,-,.,.,-,.,-,.,-
C=CCN1C(=O)/C(=C/C=C2/N(CC)c3ccc(S(=O)(=O)N(C)C)cc3N2CC)SC1=S,-,-,74,107,-,90,91,87,88
SMILES,Platelet DG rel,Rce1 inhib,TAAR1 antag,TAAR1 agonist,VLA-4 inh,TAAR1 ag confirm,Ga16 ag counter,TAAR1 desensitize,Ga16 nonsel ant
CCOC(=O)N1CCC(NC(=O)c2cc(C(=O)NCc3cccc(Cl)c3)ccc2CO)CC1,-,-,-,-,-,.,.,.,.
CCN1CCN(c2ncnc3c2c(-c2ccccc2)cn3-c2ccc(F)cc2)CC1,-,-,-,-,-,.,.,.,.
O=C(CNCc1ccccn1)N1CCc2ccccc2C1,-,-,-,47,-,-,-,-,-
CCOC(=O)C1(C)CCCN1C(=O)c1ccc(Cl)nc1 (stereo not drawn),.,.,-,-,.,.,.,.,.
COc1ccccc1CNC(=O)COC(=O)c1c[nH]c2ccccc12,.,.,-,-,.,.,.,.,.
O=C(NCc1cccnc1)c1cc(C2CCCCN2C(=O)CCCc2ccccc2)on1 (stereo not drawn),.,.,-,-,.,.,.,.,.
CN(CC(=O)Nc1ccc(Cl)cc1)C(=O)CN1C(=O)C2CCCCC2C1=O (stereo not drawn),.,.,-,-,.,.,.,.,.
N=C(N)SCc1ccccc1Cl,-,-,-,72,-,82,-,73,-
O=C(C1CCC(=O)N(C2CC2)C1)N(CCO)Cc1ccccc1 (stereo not drawn),-,-,-,-,-,.,.,.,.
CCCCNc1c(-c2ccc(OC)c(SC(C)CC)c2)nc2cnccn12 (stereo not drawn),.,.,-,-,.,.,.,.,.
COc1ccc(/C=N/NC(=O)c2ccc(NC(=O)c3cccc([N+](=O)[O-])c3)cc2)c(OC)c1,-,-,-,-,-,.,.,.,.
O=C(CSc1ccc2nnc(CCNS(=O)(=O)c3ccccc3)n2n1)Nc1nc2ccccc2s1,-,-,-,-,-,.,.,.,.
COc1cc(/C=N/NC(=O)C2(O)c3ccccc3-c3ccccc32)ccc1O,-,-,-,-,-,.,.,.,.
CCOc1ccc(CN2CCNC(=O)C2CC(=O)NCC2CCOCC2)cc1 (stereo not drawn),-,-,-,-,-,.,.,.,.
CC1CCc2sc(C(=O)OCC(=O)NCc3ccccc3)cc2C1 (stereo not drawn),-,-,-,43,-,-,-,-,-
CC1=NN(c2ccccc2)C(=O)/C1=C/c1cccs1,-,-,-,-,-,.,.,.,.
O=C(Nc1ccccc1-c1nc2ccccc2[nH]1)c1ccc(S(=O)(=O)N2CCCCC2)cc1,-,-,-,-,.,.,.,.,.
